Bioassay records from PubChem.
tolC growth inh – E. coli tolC mutant growth inhibition; E. coli BW25113 tolC mutant growth, OD615; growth inhibition, % at 10 µM (by protocol); 65,000 compounds, 2.2% hits;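 active means growth inhibition at or above a cutoff equal to the mean over every tested compound plus 3 SD, cut at about 60% in these data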;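 further: growth measured after 20 h incubation at 37 °C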
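Test system: E. coli BW25113 ΔtolC::kan bacteria; incubation: 37 °C, 20 h exposure; medium: LB broth supplemented with 50 µg/mL kanamycin; read-out basis: percent growth inhibition; signal: A615 absorbance measurement; compound: 10 µM final, single dose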
E coli WT exp – growth inhibitors of E. coli BW25113 wild type; OD600 absorbance; growth inhibition, % at 100 µM; 98,000 compounds, 0.15% hits;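 active means growth inhibition above about 50% at one test dose, limit read from the data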;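 further: growth measured after 20 h incubation at 37 °C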
Pyk2 oligo antag – Pyk2 (human) oligomerization antagonism; Q14289; Q293 cells, Pyk2 FERM NanoBiT luminescence; hits give low values; z-score (the deposit names both 25 µM and 10 µM); 99,000 compounds, 0.83% hits; AID 1347419;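 active means Z-score of -3 or lower, scaled per plate to the spread of control and sample wells; inactive means z-score above -3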;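 further: negative z-score means lost luminescence so less FERM oligomerization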
Target sequence (Q14289 whole entry, looked up): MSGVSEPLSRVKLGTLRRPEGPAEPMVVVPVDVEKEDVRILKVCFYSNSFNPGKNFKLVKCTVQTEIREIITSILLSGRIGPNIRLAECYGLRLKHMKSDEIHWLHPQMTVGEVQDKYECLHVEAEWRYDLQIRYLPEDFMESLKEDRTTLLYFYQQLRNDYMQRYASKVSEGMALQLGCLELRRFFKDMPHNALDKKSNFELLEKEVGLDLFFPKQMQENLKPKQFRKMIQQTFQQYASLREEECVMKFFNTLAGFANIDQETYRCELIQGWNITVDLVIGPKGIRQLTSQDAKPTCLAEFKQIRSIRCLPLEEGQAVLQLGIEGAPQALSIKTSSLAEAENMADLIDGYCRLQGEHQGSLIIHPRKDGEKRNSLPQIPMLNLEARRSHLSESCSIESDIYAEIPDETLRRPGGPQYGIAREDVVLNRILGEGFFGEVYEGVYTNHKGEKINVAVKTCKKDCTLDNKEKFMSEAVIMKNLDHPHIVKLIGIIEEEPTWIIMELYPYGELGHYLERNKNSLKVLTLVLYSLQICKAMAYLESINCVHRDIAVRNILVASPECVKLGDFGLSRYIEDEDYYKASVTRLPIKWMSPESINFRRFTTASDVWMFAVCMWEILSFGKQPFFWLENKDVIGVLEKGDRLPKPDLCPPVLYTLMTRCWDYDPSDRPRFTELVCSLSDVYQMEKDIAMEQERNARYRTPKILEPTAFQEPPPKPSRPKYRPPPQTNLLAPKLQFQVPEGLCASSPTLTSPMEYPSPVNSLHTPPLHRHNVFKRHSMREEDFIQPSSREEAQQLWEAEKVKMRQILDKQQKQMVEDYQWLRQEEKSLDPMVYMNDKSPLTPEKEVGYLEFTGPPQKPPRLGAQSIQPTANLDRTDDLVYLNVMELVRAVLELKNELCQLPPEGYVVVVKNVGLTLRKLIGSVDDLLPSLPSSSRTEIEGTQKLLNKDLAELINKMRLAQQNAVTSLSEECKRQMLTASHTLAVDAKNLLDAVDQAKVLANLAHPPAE
PostGolgi ctrl – growth of the yeast control strain, post-Golgi counter-screen; efflux-deficient yeast background strain, growth absorbance A615, 16 h; 98,000 compounds, 5% hits; inhibition, % at 10 µM
Cav3 T inh – inhibitors of human Cav3.2 T-type calcium channel | B-score at 10 µM | AID 449739 | Cav3.2-expressing cells, Fluo-4 calcium fluorescence FDSS; hits give low values | O95180 | 100,000 compounds, 4% hits;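 active means single-dose well whose peak fluorescence ratio is a statistical outlier from its plate by either plate-standardised score or position-corrected B-score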
PostGolgi yeast – growth inhibition of a yeast mutant, post-Golgi transport screen; inhibition, % at 10 µM; post-Golgi transport phenotypic cell assay; 98,000 compounds, 0.9% hits; AID 739;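 further: yeast cells grown in 1536-well plates; yeast grown about 18 h at 30C before absorbance read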
Active calls of the source: *; . = no result shown. The list is not random: actives were taken first. Their share in the collection is about 8.7%. Unless noted, no stated cut-off is given here; in the data, active means inhibition above about 30%; inactive means the rest.

SMILES	tolC growth inh	E coli WT exp	Pyk2 oligo antag	PostGolgi ctrl	Cav3 T inh	PostGolgi yeast
Cc1ccc(C)c(N2CCN(C(=O)c3ccc(Cn4c(=O)[nH]c5ccccc5c4=O)cc3)CC2)c1	25	-10	-0.47	13	-5.9*	0
O=S(=O)(c1ccc(Oc2ccc(Br)cc2)cc1)N1CCOCC1	53	-10	-0.29	63*	-1.6	16
O=C(Nc1nc(-c2ccccc2)cs1)C1c2ccccc2Oc2ccccc21	.	-18	-2.2	-3	-5.2*	12
Cc1ccc(/C(O)=C2\C(=O)C(=O)N(c3cc(C)on3)C2c2cccc(Cl)c2)cc1 (configuration not stated)	54	8	-2.3	2	-3.1*	-1
CCOC(=O)c1cccc(NC(=O)c2cc3sccc3n2C)c1	73*	-11	-1.2	18	-1.8	-2
CCOc1cc(S(=O)(=O)Nc2ccccc2CC)ccc1Cl	.	2	-0.3	59*	-5.8*	11
CCCCC1=CC2=CC(=O)C(C)(OC(=O)c3ccco3)C(=O)C2=CO1 (configuration not stated)	.	.	.	.	-0.15	.
CCOc1ccc(Br)cc1S(=O)(=O)N1CCCC1	.	.	0.11	.	-0.28	.
COC(=O)c1ccc(N2CCC(c3cc(-c4ccc(OC)cc4)n[nH]3)CC2)c([N+](=O)[O-])c1	.	-13	-1.6	27	-0.49	8
C=CCNS(=O)(=O)CC12CCC(CC1=O)C2(C)C (configuration not stated)	.	-2	-1	3	0.29	-1
COc1ccc(/C=C/C(=O)CC(O)(c2ccccc2)C(F)(F)F)cc1 (configuration not stated)	.	.	-1.2	.	-2.6	.
Cc1cc(C(=O)CN2C(=O)NC(C)(c3cccc(Br)c3)C2=O)c(C)n1Cc1ccco1 (configuration not stated)	56	-3	1.1	3	.	-1
O=c1c2c(nc3n1CCCCC3)-c1ccccc1CC21CCCC1	91*	-6	-0.73	46*	.	5
O=C(NCc1ccccc1)N1CCN(c2ccc(Cl)c(Cl)c2)CC1	1	-3	0.43	11	-5.2*	-2
COc1ccccc1CNC(=O)C1CCN(S(=O)(=O)c2ccc3c(c2)OCCCO3)CC1	.	.	0.75	.	.	.
CC(=O)N1CCCc2cc(S(=O)(=O)NCCC3=CCCCC3)ccc21	11	12	0.37	23	-0.077	-4
C/C(=N\NC(=O)CC1N=C(Cc2ccccc2)NNC1=O)c1ccc(Cl)cc1Cl (configuration not stated)	.	-4	0.65	5	-4.7*	-3
CC(Sc1nnc(Cc2cccs2)n1C1CCCCC1)C(=O)N1CCc2ccccc21 (configuration not stated)	.	-4	0.03	34*	-6.5*	-3
COc1ccc(CN(CC(=O)NCC2CCCO2)C(=O)CNS(=O)(=O)c2ccc(C)cc2)cc1 (configuration not stated)	2	-5	0.76	-1	-0.23	2
CC(C)(C)NC(=O)c1ccccc1-c1nc(-c2ccccc2Cl)no1	5	10	-0.71	30*	-2.8	4
COC(=O)c1ccc(N2CCN(C)CC2)c(NC(=O)c2cc3ccccc3o2)c1	-5	-4	0.12	14	0.32	-1
CCOC(=O)C1=C(C)N(CCCC(=O)O)C(=O)NC1c1ccc([N+](=O)[O-])cc1 (configuration not stated)	.	.	.	.	0.35	.
COc1cccc(-c2nnc(NC(=O)C(C)C)o2)c1	.	9	.	-2	.	-11
COc1ccc(C2=NOC(C)(c3nnc(-c4ccccc4)o3)C2)cc1 (configuration not stated)	.	.	.	.	-1.7	.
c1ccc(-c2ncnc3cc4n(c23)CCC4)cc1	.	.	-0.31	.	0.8	.
SMILES	tolC growth inh	E coli WT exp	Pyk2 oligo antag	PostGolgi ctrl	Cav3 T inh	PostGolgi yeast
CCCCOC(=O)n1c(SCC(=O)N(CC)CC)nc2ccccc21	41	9	-0.29	31*	-3.1	-6
Cc1ccc(N(CC(=O)N/N=C/c2cc(C)n(-c3ccccc3)c2C)S(C)(=O)=O)c(C)c1	.	-1	0.91	19	-6.7*	13
O=c1c2ccccc2c(-c2ccc(Cl)cc2)nn1-c1ccccc1	.	0	-0.21	40*	.	6
Cc1cc(C)c(S(C)(=O)=O)c(Oc2ccccc2C)n1	.	-7	-0.13	3	0.45	4
CCOC(=O)/C=C1\SCC(=O)N1CCOc1cccc(Br)c1	26	-14	-0.9	19	-4.3*	4
COc1ccc(NC(C)C(=O)Nc2ccc(C#N)cc2)cc1Cl (configuration not stated)	.	12	0.57	11	-0.43	-5
CCc1c(C(=O)NNC(=S)NCCc2ccccc2)csc1C	.	.	1.8	.	-2.8	.
CC(=O)OCCOc1nc(N(C)C)nc(N(C)C)n1	-11	-1	0.48	1	0.47	6
COc1ccccc1N1CCN(C(=O)c2cc(-c3ccc(C)cc3)on2)CC1	86*	-12	-2.4	25	-4.2*	-2
CCOC(=O)c1c(-c2ccc(-c3ccccc3)cc2)csc1NC(=O)C1C2CCC(O2)C1C(=O)O (configuration not stated)	.	10	0.02	25	-4.6*	1
CCOc1cc(S(=O)(=O)Nc2ccc(Cl)cn2)ccc1Cl	.	.	-1.3	.	-2.2	.
COc1ccc(OC)c(-c2cc(C(=O)N3CCN(c4ccccc4)CC3)no2)c1	10	-19	.	33*	-2.2	-8
Cc1cc(Nc2ccc(F)cc2C)n2nc(C)nc2n1	-10	6	.	7	-2.9	-9
CCCC1(CCC)NC(=O)N(CC(=O)c2cc(C)n(-c3ccc4c(c3)OCO4)c2C)C1=O	.	.	-1.2	.	.	.
CS(=O)(=O)N1CCN(c2ccccc2NC(=O)CSc2ccc(Cl)cc2)CC1	14	-19	-0.62	10	-4*	-2
c1ccc(-c2nc(NCc3cccnc3)c3oc4ccccc4c3n2)cc1	13	-10	-3	55*	-0.16	17
CC(=O)Nc1cccc(-c2csc(NCc3ccco3)n2)c1	4	-1	-0.03	11	-0.36	8
COc1cc(OC)cc(C(=O)N[C@H](C(=O)NC23CC4CC(CC(C4)C2)C3)C(C)C)c1	.	-13	-0.19	28	-2.9	47*
COC(=O)c1cccc(NC(=S)NCc2ccc(Cl)cc2)c1	.	1	0.17	45*	-2.2	11
CN(C(=O)CSc1nc(-c2ccccc2)cn1N)C(c1ccccc1)c1ccccc1	.	-9	-2	47*	-6.5*	-12
COC(=O)c1cn(Nc2ncc(C(F)(F)F)cc2Cl)c(=O)c2ccccc12	.	2	-0.54	40*	-1.3	-5
Cc1sccc1C1C(C#N)=C(N)SC(N)=C1C#N	-2	0	.	6	.	2
Cc1ccc(-n2c(-c3ccncc3)nnc2-c2cccs2)cc1	13	.	0.49	.	-0.45	.
COc1cccc(NC(=O)C2CCN(Cc3cnn(-c4ccccc4)c3-n3cccc3)CC2)c1	.	-4	-0.9	20	-10*	-1
